According to ChEMBL document CHEMBL1142148, “Antibiotic susceptibility profile of bifidobacteria as affected by oxgall, acid, and hydrogen peroxide stress” (2007):
In brackets after ≈: the same amount, converted by molar mass.

Columns and labels:
[1] = tested on: Bifidobacterium thermophilum; test: Antimicrobial activity against 60 min 1 M HCl-stressed Bifidobacterium thermophilum ATCC 25866 after 18 hrs; type: functional
Procedure, shortened: (§1)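 Mid-log MRS culture pelleted and resuspended in MRS broth brought to pH 2.0 with 1 M HCl, held anaerobically at 37°C for 60 min, then subcultured in MRS (pH 6.5) for 24 h anaerobically before MIC testing by broth microdilution (as for unstressed cells). Table footnote gives 18 h anaerobic regrowth after the stress. MIC is the median of four repetitions.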

[2] = tested on: Bifidobacterium longum; test: Antimicrobial activity against 90 mins hydrogen peroxide-stressed Bifidobacterium longum ATCC 15707 after 18 hrs; type: functional
Procedure, shortened: (§2)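 Stress applied for 90 min at 37°C under anaerobic conditions, using MRS (initial pH 6.5) containing H2O2 at each strain's own inhibitory concentration. The H2O2 level was set beforehand by microplate tolerance testing. Challenged cells were regrown in MRS for 24 h (footnote: 18 h) before MIC testing by broth microdilution. Median of four repetitions.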

[3] = tested on: Bifidobacterium thermophilum; test: Antimicrobial activity against 90 mins oxgall-stressed Bifidobacterium thermophilum ATCC 25866 after 18 hrs; type: functional
Procedure, shortened: (§3)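 Cells pelleted from mid-log MRS culture and resuspended in MRS (initial pH 6.5) with 0.3% (wt/vol) oxgall for 90 min anaerobically at 37°C. They were then regrown in MRS pH 6.5 for 24 h (footnote: 18 h) anaerobically and tested for MIC by the same broth microdilution assay. Median of four repetitions.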

[4] = tested on: Bifidobacterium longum; test: Antimicrobial activity against Bifidobacterium longum R0175; type: functional
Procedure, shortened: (§4)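 Broth microdilution in MRS plus 0.05% L-cysteine-HCl. Mid-log culture adjusted to OD650 0.1, giving about 2.5 × 10^4 to 5.0 × 10^4 CFU/well, then added to twofold serial dilutions of agent. Plates incubated anaerobically at 37°C for 18 h and read at OD650. MIC is the lowest concentration matching the uninoculated blank OD, taken as the median of four repeats.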

[5] = tested on: Bifidobacterium bifidum; test: Antimicrobial activity against 90 mins oxgall-stressed Bifidobacterium bifidum R0071 after 18 hrs; type: functional; procedure, shortened: as §3
[6] = tested on: Bifidobacterium longum; test: Antimicrobial activity against 60 min 1 M HCl-stressed Bifidobacterium longum R0175 after 18 hrs; type: functional; procedure, shortened: as §1
[7] = tested on: Bifidobacterium breve; test: Antimicrobial activity against 90 mins hydrogen peroxide-stressed Bifidobacterium breve R0070 after 18 hrs; type: functional; procedure, shortened: as §2
[8] = tested on: Bifidobacterium pseudolongum; test: Antimicrobial activity against 60 min 1 M HCl-stressed Bifidobacterium pseudolongum ATCC 25562 after 18 hrs; type: functional; procedure, shortened: as §1
[9] = Antimicrobial activity against Bifidobacterium infantis ATCC 15697; type: functional, Bifidobacterium longum subsp. infantis; conditions: Bifidobacterium longum; procedure, shortened: as §4
[10] = tested on: Bifidobacterium bifidum; test: Antimicrobial activity against 90 mins oxgall-stressed Bifidobacterium bifidum ATCC 15696 after 18 hrs; type: functional; procedure, shortened: as §3
[11] = tested on: Bifidobacterium longum; test: Antimicrobial activity against 90 mins hydrogen peroxide-stressed Bifidobacterium longum ATCC 15708 after 18 hrs; type: functional; procedure, shortened: as §2
[12] = tested on: Bifidobacterium longum; test: Antimicrobial activity against 90 mins hydrogen peroxide-stressed Bifidobacterium longum R0175 after 18 hrs; type: functional; procedure, shortened: as §2
[13] = tested on: Bifidobacterium longum; test: Antimicrobial activity against Bifidobacterium longum ATCC 15707; type: functional; procedure, shortened: as §4
[14] = tested on: Bifidobacterium bifidum; test: Antimicrobial activity against Bifidobacterium bifidum BB12; type: functional; procedure, shortened: as §4
[15] = tested on: Bifidobacterium longum; test: Antimicrobial activity against 90 mins oxgall-stressed Bifidobacterium longum R0175 after 18 hrs; type: functional; procedure, shortened: as §3
[16] = tested on: Bifidobacterium pseudolongum; test: Antimicrobial activity against Bifidobacterium pseudolongum ATCC 25562; type: functional; procedure, shortened: as §4
[17] = tested on: Bifidobacterium longum; test: Antimicrobial activity against Bifidobacterium longum P/N 601377; type: functional; procedure, shortened: as §4
[18] = tested on: Bifidobacterium breve; test: Antimicrobial activity against Bifidobacterium breve ATCC 15700; type: functional; procedure, shortened: as §4
[19] = tested on: Bifidobacterium bifidum; test: Antimicrobial activity against 90 mins oxgall-stressed Bifidobacterium bifidum BB12 after 18 hrs; type: functional; procedure, shortened: as §3
[20] = tested on: Bifidobacterium animalis; test: Antimicrobial activity against 90 mins hydrogen peroxide-stressed Bifidobacterium animalis ATCC 27536 after 18 hrs; type: functional; procedure, shortened: as §2
[21] = tested on: Bifidobacterium longum; test: Antimicrobial activity against 90 mins oxgall-stressed Bifidobacterium longum ATCC 15707 after 18 hrs; type: functional; procedure, shortened: as §3
[22] = tested on: Bifidobacterium breve; test: Antimicrobial activity against 90 mins oxgall-stressed Bifidobacterium breve R0070 after 18 hrs; type: functional; procedure, shortened: as §3
[23] = tested on: Bifidobacterium longum; test: Antimicrobial activity against 60 min 1 M HCl-stressed Bifidobacterium longum ATCC 15707 after 18 hrs; type: functional; procedure, shortened: as §1
[24] = tested on: Bifidobacterium bifidum; test: Antimicrobial activity against Bifidobacterium bifidum R0071; type: functional; procedure, shortened: as §4
[25] = tested on: Bifidobacterium bifidum; test: Antimicrobial activity against 60 min 1 M HCl-stressed Bifidobacterium bifidum BB12 after 18 hrs; type: functional; procedure, shortened: as §1
[26] = tested on: Bifidobacterium breve; test: Antimicrobial activity against 60 min 1 M HCl-stressed Bifidobacterium breve ATCC 15700 after 18 hrs; type: functional; procedure, shortened: as §1
[27] = tested on: Bifidobacterium bifidum; test: Antimicrobial activity against 60 min 1 M HCl-stressed Bifidobacterium bifidum R0071 after 18 hrs; type: functional; procedure, shortened: as §1
[28] = tested on: Bifidobacterium bifidum; test: Antimicrobial activity against Bifidobacterium bifidum ATCC 15696; type: functional; procedure, shortened: as §4
[29] = tested on: Bifidobacterium breve; test: Antimicrobial activity against 60 min 1 M HCl-stressed Bifidobacterium breve R0070 after 18 hrs; type: functional; procedure, shortened: as §1
[30] = tested on: Bifidobacterium animalis; test: Antimicrobial activity against Bifidobacterium animalis ATCC 27536; type: functional; procedure, shortened: as §4
[31] = tested on: Bifidobacterium breve; test: Antimicrobial activity against Bifidobacterium breve R0070; type: functional; procedure, shortened: as §4
[32] = tested on: Bifidobacterium longum; test: Antimicrobial activity against 60 min 1 M HCl-stressed Bifidobacterium longum P/N 601377 after 18 hrs; type: functional; procedure, shortened: as §1
[33] = tested on: Bifidobacterium animalis; test: Antimicrobial activity against 90 mins oxgall-stressed Bifidobacterium animalis ATCC 27536 after 18 hrs; type: functional; procedure, shortened: as §3
[34] = tested on: Bifidobacterium longum; test: Antimicrobial activity against 90 mins hydrogen peroxide-stressed Bifidobacterium longum P/N 601377 after 18 hrs; type: functional; procedure, shortened: as §2
[35] = tested on: Bifidobacterium longum; test: Antimicrobial activity against 90 mins oxgall-stressed Bifidobacterium longum ATCC 15708 after 18 hrs; type: functional; procedure, shortened: as §3
[36] = tested on: Bifidobacterium animalis; test: Antimicrobial activity against 60 min 1 M HCl-stressed Bifidobacterium animalis ATCC 27536 after 18 hrs; type: functional; procedure, shortened: as §1
[37] = tested on: Bifidobacterium breve; test: Antimicrobial activity against 90 mins oxgall-stressed Bifidobacterium breve ATCC 15700 after 18 hrs; type: functional; procedure, shortened: as §3
[38] = tested on: Bifidobacterium thermophilum; test: Antimicrobial activity against 90 mins hydrogen peroxide-stressed Bifidobacterium thermophilum ATCC 25866 after 18 hrs; type: functional; procedure, shortened: as §2
[39] = Antimicrobial activity against 90 mins oxgall-stressed Bifidobacterium infantis ATCC 15697 after 18 hrs; type: functional, Bifidobacterium longum subsp. infantis; conditions: Bifidobacterium longum; procedure, shortened: as §3
[40] = tested on: Bifidobacterium breve; test: Antimicrobial activity against 90 mins hydrogen peroxide-stressed Bifidobacterium breve ATCC 15700 after 18 hrs; type: functional; procedure, shortened: as §2
[41] = tested on: Bifidobacterium longum; test: Antimicrobial activity against 90 mins oxgall-stressed Bifidobacterium longum P/N 601377 after 18 hrs; type: functional; procedure, shortened: as §3
[42] = tested on: Bifidobacterium longum; test: Antimicrobial activity against Bifidobacterium longum ATCC 15708; type: functional; procedure, shortened: as §4
[43] = Antimicrobial activity against 60 min 1 M HCl-stressed Bifidobacterium infantis ATCC 15697 after 18 hrs; type: functional, Bifidobacterium longum subsp. infantis; conditions: Bifidobacterium longum; procedure, shortened: as §1
[44] = tested on: Bifidobacterium bifidum; test: Antimicrobial activity against 90 mins hydrogen peroxide-stressed Bifidobacterium bifidum R0071 after 18 hrs; type: functional; procedure, shortened: as §2
[45] = tested on: Bifidobacterium thermophilum; test: Antimicrobial activity against Bifidobacterium thermophilum ATCC 25866; type: functional; procedure, shortened: as §4
[46] = tested on: Bifidobacterium bifidum; test: Antimicrobial activity against 90 mins hydrogen peroxide-stressed Bifidobacterium bifidum BB12 after 18 hrs; type: functional; procedure, shortened: as §2
[47] = tested on: Bifidobacterium pseudolongum; test: Antimicrobial activity against 90 mins oxgall-stressed Bifidobacterium pseudolongum ATCC 25562 after 18 hrs; type: functional; procedure, shortened: as §3

MIC [1]: 250 µg/mL (≈ 407 µM)
MIC [2]: 250 µg/mL (≈ 407 µM)
MIC [3]: 125 µg/mL (≈ 203 µM)
MIC [4]: 250 µg/mL (≈ 407 µM)
MIC [5]: 62.5 µg/mL (≈ 102 µM)
MIC [6]: 250 µg/mL (≈ 407 µM)
MIC [7]: 250 µg/mL (≈ 407 µM)
MIC [8]: 250 µg/mL (≈ 407 µM)
MIC [9]: 250 µg/mL (≈ 407 µM)
MIC [10]: 250 µg/mL (≈ 407 µM)
MIC [11]: 250 µg/mL (≈ 407 µM)
MIC [12]: 125 µg/mL (≈ 203 µM)
MIC [13]: 250 µg/mL (≈ 407 µM)
MIC [14]: 250 µg/mL (≈ 407 µM)
MIC [15]: 62.5 µg/mL (≈ 102 µM)
MIC [16]: 250 µg/mL (≈ 407 µM)
MIC [17]: 125 µg/mL (≈ 203 µM)
MIC [18]: 250 µg/mL (≈ 407 µM)
MIC [19]: 250 µg/mL (≈ 407 µM)
MIC [20]: 500 µg/mL (≈ 813 µM)
MIC [21]: 125 µg/mL (≈ 203 µM)
MIC [22]: 62.5 µg/mL (≈ 102 µM)
MIC [23]: 500 µg/mL (≈ 813 µM)
MIC [24]: 250 µg/mL (≈ 407 µM)
MIC [25]: 125 µg/mL (≈ 203 µM)
MIC [26]: 125 µg/mL (≈ 203 µM)
MIC [27]: 250 µg/mL (≈ 407 µM)
MIC [28]: 250 µg/mL (≈ 407 µM)
MIC [29]: 250 µg/mL (≈ 407 µM)
MIC [30]: 250 µg/mL (≈ 407 µM)
MIC [31]: 250 µg/mL (≈ 407 µM)
MIC [32]: 250 µg/mL (≈ 407 µM)
MIC [33]: 125 µg/mL (≈ 203 µM)
MIC [34]: 125 µg/mL (≈ 203 µM)
MIC [35]: 500 µg/mL (≈ 813 µM)
MIC [36]: 250 µg/mL (≈ 407 µM)
MIC [37]: 125 µg/mL (≈ 203 µM)
MIC [38]: 500 µg/mL (≈ 813 µM)
MIC [39]: 500 µg/mL (≈ 813 µM)
MIC [40]: 250 µg/mL (≈ 407 µM)
MIC [41]: 62.5 µg/mL (≈ 102 µM)
MIC [42]: 250 µg/mL (≈ 407 µM)
MIC [43]: 250 µg/mL (≈ 407 µM)
MIC [44]: 125 µg/mL (≈ 203 µM)
MIC [45]: 250 µg/mL (≈ 407 µM)
MIC [46]: 250 µg/mL (≈ 407 µM)
MIC [47]: 250 µg/mL (≈ 407 µM)
SMILES: NC[C@@H]1O[C@H](O[C@H]2[C@@H](O)[C@H](O[C@@H]3[C@@H](O)[C@H](N)C[C@H](N)[C@H]3O[C@H]3O[C@H](CN)[C@@H](O)[C@H](O)[C@H]3N)O[C@@H]2CO)[C@H](N)[C@@H](O)[C@@H]1O [FRAMYCETIN]
